{"data": "Results collected from several papers", "target": "Death-associated protein kinase 1 (DAPK1, Homo sapiens, UniProt P53355)", "note": "Compare with care: the assays were run in different laboratories."}
{"Compound": "COc1cc(-c2cn(C3CCc4ccccc4N(CC(F)(F)F)C3=O)nn2)ccc1-n1ccc(C)n1 (stereo not shown)", "read-out": "cell-free assay", "technique": "competition with immobilised ligand", "tested at": "1 µM", "endpoint": "remaining binding", "result": "79%"}
{"Compound": "Cc1ccc(C(=O)Nc2ccc(CN3CCN(C)CC3)c(C(F)(F)F)c2)cc1C#Cc1cnc2cccnn12", "read-out": "enzyme activity", "action": "inhibitor", "tested at": "23.5 nM", "endpoint": "remaining activity", "result": "95%"}
{"Compound": "Cc1cnc(NC2CCOCC2)nc1-n1cnc(C(=O)NC(CN)c2cc(F)cc(Cl)c2)c1 (stereo not shown)", "read-out": "enzyme activity", "action": "inhibitor", "technique": "radiometric", "tested at": "1 µM", "endpoint": "remaining activity", "result": "96%"}
{"Compound": "CCCOc1ccc(OC)c(F)c1C(=O)c1ccc(C(=O)N[C@@H]2CNC[C@H]2NC(=O)c2ccc3[nH]ncc3c2)cc1", "read-out": "enzyme activity", "action": "inhibitor", "tested at": "10 µM", "endpoint": "remaining activity", "result": "81%"}
{"Compound": "CC/C(=N\\NC(=O)NCc1cccc(O)c1)c1ccc(O)c(C)c1O", "read-out": "enzyme activity", "action": "inhibitor", "tested at": "0.1 µM", "endpoint": "inhibition", "result": "-1.6%"}
{"Compound": "C[S+]([O-])c1ccc(-c2nc(-c3ccncc3)c(-c3ccc(F)cc3)[nH]2)cc1 (stereo not shown)", "read-out": "cell-free assay", "tested at": "0.5 µM", "endpoint": "remaining signal", "result": "90.3%"}
{"Compound": "Cc1ccc(Nc2nccc(N(C)c3ccc4c(C)n(C)nc4c3)n2)cc1S(N)(=O)=O", "read-out": "enzyme activity", "action": "inhibitor", "tested at": "10 µM", "endpoint": "inhibition", "result": "12%"}
{"Compound": "CN(C)C1CCN(CC#Cc2nn(C3CCCC3)c3nc(NCc4ccccc4)ncc23)C1 (stereo not shown)", "read-out": "enzyme activity", "action": "inhibitor", "technique": "FRET", "tested at": "1 µM", "endpoint": "inhibition", "result": "-2%"}
{"Compound": "COc1cc(Nc2cnc(C#N)c(O[C@H](C)CN(C)C)n2)ncc1-c1cnn(C)c1", "read-out": "enzyme activity", "action": "inhibitor", "technique": "radiometric", "tested at": "1 µM", "endpoint": "remaining activity", "result": "95%"}
{"Compound": "CNC(=O)c1cc(Oc2ccc(NC(=O)Nc3ccc(Cl)c(C(F)(F)F)c3)cc2)ccn1", "read-out": "enzyme activity", "action": "inhibitor", "tested at": "0.3 µM", "endpoint": "inhibition", "result": "16%"}
{"Compound": "C[C@@H]1CN(c2cc(-c3nn(C)c4ccc(OC5(C)CC5)cc34)ncn2)C[C@H](C)O1", "read-out": "cell-free assay", "technique": "competition with immobilised ligand", "tested at": "1 µM", "endpoint": "remaining binding", "result": "100%"}
{"Compound": "CN1CC(Oc2cnc(C#N)cc2-c2ccn3nc(NC(=O)C4CC4)cc3c2)C1", "read-out": "enzyme activity", "action": "inhibitor", "tested at": "1 µM", "endpoint": "inhibition", "result": "1%"}
{"Compound": "Cn1c(=O)n(-c2ccc(C(C)(C)C#N)cc2)c2c3cc(-c4cnc5ccccc5c4)ccc3ncc21", "read-out": "enzyme activity", "action": "inhibitor", "tested at": "10 µM", "endpoint": "remaining activity", "result": "107%"}
{"Compound": "CN(C)c1ncnc(-c2ccc3nc(Nc4cc(CN5CCN(C(=O)CC(F)(F)F)CC5)ccn4)[nH]c3c2)c1Cl", "read-out": "cell-free assay", "technique": "competition with immobilised ligand", "tested at": "1 µM", "endpoint": "remaining binding", "result": "100%"}
{"Compound": "O=C1NC(=O)c2cc(Nc3ccc(F)cc3)c(Nc3ccc(F)cc3)cc21", "read-out": "cell-free assay", "tested at": "0.5 µM", "endpoint": "remaining signal", "result": "81.3%"}
{"Compound": "C[C@@]1(Cc2ccc(C#N)cc2)C(=O)N(c2cc(Cl)cc(Cl)c2)c2ncc(C(=O)NC3(c4nc(C5CCC5)no4)CC3)n21", "read-out": "cell-free assay", "technique": "competition with immobilised ligand", "tested at": "1 µM", "endpoint": "remaining binding", "result": "100%"}
{"Compound": "Cc1sc(C(=O)NC2COC2)cc1-n1cc(NC(=O)Nc2c(F)cccc2Cl)cn1", "read-out": "enzyme activity", "action": "inhibitor", "tested at": "10 µM", "endpoint": "remaining activity", "result": "104%"}
{"Compound": "CCCCN(CCCC)C(=O)CN1C[C@@H](c2cc(OC)c3c(c2)OCO3)[C@H](C(=O)O)[C@H]1CC(C)(C)CCC", "read-out": "cell-free assay", "technique": "competition with immobilised ligand", "tested at": "1 µM", "endpoint": "remaining binding", "result": "82.8%"}
{"Compound": "Cc1ccc(NC(=O)c2ccc(CN3CCN(C)CC3)cc2)cc1Nc1nc(-c2cccnc2)cs1", "read-out": "cell-free assay", "tested at": "0.5 µM", "endpoint": "remaining signal", "result": "97.5%"}
